Measurements as given in ChEMBL document CHEMBL1139365, “Inhibition of MDR1 activity in vitro by a novel class of diltiazem analogues: toward new candidates” (J Med Chem, 2009).
Activity calls are given as the source filed them. The rule behind the calls is not given here.

Tests used:
A2780 [1] = test: Antiproliferative activity against human A2780 cells at 15.4 uM after 3 days by MTT assay; format: functional; details: A2780, 72 h
A2780 [2] = test: Antiproliferative activity against human A2780 cells after 3 days by MTT assay; format: functional, cell-based; details: for IC50: Homo sapiens, A2780, 72 h
Method in brief: (§1)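 Cells plated 6–8 h in 96-well plates. Compound alone, in duplicate at ≥5 concentrations (3-fold serial dilutions, top 100 μM), with final DMSO […] after predilution in FCS. After 3 days, MTT 4 h at 37 °C, formazan dissolved in DMSO, A540. IC50 taken from single dose–response curves; 3–4 experiments. A2780/DX3 kept doxorubicin-free 2–3 days beforehand.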

[3] = Antiproliferative activity against human A2780/DX3 cells after 3 days by MTT assay; format: functional, cell-based; details: for IC50: Homo sapiens, A2780/DX3, 72 h; method in brief: as §1
A2780 ADR [4] = test: Reversal of P-gp 170-mediated multidrug resistance in human A2780/DX3 cells assessed as reduction in doxorubicin IC50 at IC5 pretreated for 6 hrs before doxorubicin administration measured after 3 days by MTT assay; format: cell-based; parameters: scale not given: the % may be the effect or the level left
Method in brief: (§2)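 A2780/DX3 cells went into medium holding the modulator at its MTT-derived 0% or 5% growth-inhibition concentration. Doxorubicin (30–0.048 μM serial dilutions, modulator kept constant) was added 6 h later. MTT (2 mg/mL) was added after 3 days for 4 h at 37 °C, formazan dissolved in DMSO, A540 read. IC50 came from dose–response curves, repeated 4–6 times. % reduction is versus doxorubicin alone in the same experiment. Kruskal–Wallis/Mann–Whitney tests.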

A2780 ADR [5] = test: Reversal of P-gp 170-mediated multidrug resistance in human A2780/DX3 cells assessed as reduction in doxorubicin IC50 at IC0 pretreated for 6 hrs before doxorubicin administration measured after 3 days by MTT assay; format: cell-based; parameters: scale not given: the % may be the effect or the level left; method in brief: as §2
A2780 ADR [6] = test: Reversal of P-gp 170-mediated multidrug resistance in human A2780/DX3 cells assessed as increase in intracellular doxorubicin accumulation at 5 times IC5 pretreated for 2 hrs before doxorubicin administration measured after 2 hrs by flow cytometry; format: cell-based
Method in brief: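 A2780/DX3 cells (kept in 0.1 μM doxorubicin, drug withdrawn 2–3 days before use) seeded in flasks, grown 24 h to 75–85% confluence. Modulator given at five times the 5%-growth-inhibition concentration for 2 h, then 10 μM doxorubicin for 2 h more. Cells trypsinized, fixed in 3.7% paraformaldehyde/2% sucrose in PBS. Flow cytometry, 488 nm excitation, 575 nm bandpass. Read-out is MFI, with % increase taken from the MFI ratio to doxorubicin alone.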

[7] = Antiproliferative activity against human A2780/DX3 cells at 2.25 uM after 3 days by MTT assay; format: functional; details: A2780/DX3, 72 h
A2780 [8] = test: Antiproliferative activity against human A2780 cells at 1.97 uM after 3 days by MTT assay; format: functional; details: A2780, 72 h
[9] = Antiproliferative activity against human A2780/DX3 cells at 0.84 uM after 3 days by MTT assay; format: functional; details: A2780/DX3, 72 h
A2780 [10] = test: Antiproliferative activity against human A2780 cells at 0.23 uM after 3 days by MTT assay; format: functional; details: A2780, 72 h
[11] = Antiproliferative activity against human A2780/DX3 cells at 1.88 uM after 3 days by MTT assay; format: functional; details: A2780/DX3, 72 h
A2780 [12] = test: Antiproliferative activity against human A2780 cells at 1.2 uM after 3 days by MTT assay; format: functional; details: A2780, 72 h
[13] = Antiproliferative activity against human A2780/DX3 cells at 1.0 uM after 3 days by MTT assay; format: functional; details: A2780/DX3, 72 h
A2780 [14] = test: Antiproliferative activity against human A2780 cells at 5.3 uM after 3 days by MTT assay; format: functional; details: A2780, 72 h
[15] = Antiproliferative activity against human A2780/DX3 cells at 1.9 uM after 3 days by MTT assay; format: functional; details: A2780/DX3, 72 h
A2780 [16] = test: Antiproliferative activity against human A2780 cells at 9.4 uM after 3 days by MTT assay; format: functional; details: A2780, 72 h
[17] = Antiproliferative activity against human A2780/DX3 cells at 4.2 uM after 3 days by MTT assay; format: functional; details: A2780/DX3, 72 h
A2780 [18] = test: Antiproliferative activity against human A2780 cells at 1.3 uM after 3 days by MTT assay; format: functional; details: A2780, 72 h
[19] = Blockade of L-type calcium channel
[20] = Down regulation of P-gp 170 expression in human A2780/DX3 cells after 72 hrs by flow cytometry; format: functional, cell-based
Method in brief: (§3)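 Cells exposed 72 h to compound at concentrations giving 5% or 0% growth inhibition. Then washed in PBS/2% FCS; 2.5 × 10^5 cells stained at 4 °C with anti-Pgp MM4.17 monoclonal, then FITC goat anti-mouse IgG, and analysed by flow cytometry.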

A2780 [21] = test: Down regulation of P-gp 170 expression in human A2780 cells after 72 hrs by flow cytometry; format: functional, cell-based; method in brief: as §3
[22] = Antiproliferative activity against human A2780/DX3 cells at 2.2 uM after 3 days by MTT assay; format: functional; details: A2780/DX3, 72 h
A2780 [23] = test: Antiproliferative activity against human A2780 cells at 10 uM after 3 days by MTT assay; format: functional; details: A2780, 72 h
[24] = Antiproliferative activity against human A2780/DX3 cells at 6.2 uM after 3 days by MTT assay; format: functional; details: A2780/DX3, 72 h
A2780 [25] = test: Antiproliferative activity against human A2780 cells at 0.6 uM after 3 days by MTT assay; format: functional; details: A2780, 72 h
A2780 ADR [26] = test: Reversal of P-gp 170-mediated multidrug resistance in human A2780/DX3 cells assessed as increase in intracellular doxorubicin accumulation at 5 times IC5 pretreated for 2 hrs before doxorubicin administration measured after 2 hrs by epifluorescent microscopic analysis; format: cell-based
Method in brief: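 A2780/DX3 cells on chamber slides at 75–85% confluence, pretreated 2 h with compound at five times the concentration giving 5% growth inhibition. Doxorubicin 10 μM then added for 2 h. Cells washed in cold PBS, fixed in 3.7% paraformaldehyde/2% sucrose, mounted and imaged by epifluorescence at 20X. Untreated and compound-only controls included.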

[27] = Antiproliferative activity against human A2780/DX3 cells at 1.2 uM after 3 days by MTT assay; format: functional; details: A2780/DX3, 72 h

| Structure (SMILES) | IC5 (A2780 [2]) | IC50 (A2780 [2]) | IC5 [3] | IC50 [3] | Activity (A2780 ADR [4]) | Activity (A2780 ADR [5]) | Activity (A2780 ADR [6]) | also measured |
| --- | --- | --- | --- | --- | --- | --- | --- | --- |
| COc1ccc(C2(O)SC=C(C)n3c2noc3=O)cc1 (configuration not stated) | 40.1 µM | > 100 µM | 26.7 µM | > 100 µM | 12% | 10% | < 48% | inhibition at 15.4 µM (A2780 [1]): 0%; inhibition at 2.25 µM [7]: 0% |
| CC1=CSC(O)(c2cccc(Cl)c2)c2noc(=O)n21 (configuration not stated) | 24.3 µM | > 100 µM | 3.89 µM | > 100 µM | 7% | 7% | < 48% | inhibition at 1.97 µM (A2780 [8]): 0%; inhibition at 0.84 µM [9]: 0% |
| CCCCCCCCCCCCCCCCCCOC1(c2ccc(Br)cc2)SC=C(C)n2c1noc2=O (configuration not stated) | 0.9 µM | > 100 µM | 4.9 µM | > 100 µM | -22% | -21% | < 48% | inhibition at 0.23 µM (A2780 [10]): 0%; inhibition at 1.88 µM [11]: 0% |
| CCCCOC1(c2ccc(Br)cc2)SC=C(C)n2c1noc2=O (configuration not stated) | 7.7 µM | 82 µM | 3.2 µM | 78 µM | 3% | 3% | < 48% | inhibition at 1.2 µM (A2780 [12]): 0%; inhibition at 1 µM [13]: 0% |
| CC1=CSC(O)(c2cccc(C(F)(F)F)c2)c2noc(=O)n21 (configuration not stated) | 18.3 µM | 60 µM | 12.6 µM | 71 µM | -4% | -22% | < 48% | inhibition at 5.3 µM (A2780 [14]): 0%; inhibition at 1.9 µM [15]: 0% |
| COC1(c2ccc(Br)cc2)SC=C(C)n2c1noc2=O (configuration not stated) | 21.6 µM | 148 µM | 8.9 µM | > 100 µM | -9% | -9% | < 48% | inhibition at 9.4 µM (A2780 [16]): 0%; inhibition at 4.2 µM [17]: 0% |
| COc1ccc([C@@H]2Sc3ccccc3N(CCN(C)C)C(=O)[C@@H]2OC(C)=O)cc1 [DILTIAZEM] | 2.8 µM | 163 µM | 20.6 µM | > 100 µM | -84% | -72% | 699% | inhibition at 1.3 µM (A2780 [18]): 0%; EC50 [19]: 790 nM; Activity [20]: inactive; Activity (A2780 [21]): inactive; inhibition at 2.2 µM [22]: 0% |
| CC1=CSC(O)(c2ccccc2)c2noc(=O)n21 (configuration not stated) | 100 µM | > 100 µM | 49.4 µM | > 100 µM | -2% | -16% | < 48% | inhibition at 10 µM (A2780 [23]): 0%; inhibition at 6.2 µM [24]: 0% |
| O=c1onc2n1C=CSC2(O)c1ccccc1 (configuration not stated) | 4.4 µM | > 100 µM | 32.1 µM | > 100 µM | -18% | -36% | inactive | inhibition at 0.6 µM (A2780 [25]): 0%; Activity (A2780 ADR [26]): inactive; Activity [20]: inactive; Activity (A2780 [21]): inactive; inhibition at 1.2 µM [27]: 0% |
